Experiments:
A549 = assay: Anticancer activity against human A549 cells assessed as reduction in cell viability incubated for 48 hrs by MTT assay; format: functional, cell-based; details: A549, 48 h
DU-145 = assay: Anticancer activity against human DU145 cells assessed as reduction in cell viability incubated for 48 hrs by MTT assay; format: functional, cell-based; details: DU-145, 48 h
MCF7 [1] = assay: Anticancer activity against human MCF7 cells assessed as reduction in cell viability incubated for 48 hrs by MTT assay; format: functional, cell-based; details: MCF7, 48 h
HT-29 = assay: Anticancer activity against human HT-29 cells assessed as reduction in cell viability incubated for 48 hrs by MTT assay; format: functional, cell-based; details: HT-29, 48 h
HeLa = assay: Anticancer activity against human HeLa cells assessed as reduction in cell viability incubated for 48 hrs by MTT assay; format: functional, cell-based
MCF7 [2] = assay: Anticancer activity against human MCF7 cells; format: functional
Procedure, shortened: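 Human MCF-7 breast cancer cells exposed to compound for 48 h. The IC50 (50% inhibitory concentration) is reported as the average of three individual experiments.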

CCOC(=O)[C@H]1[C@H](C(=O)OCC)C12C(=O)Nc1ccc(Cl)cc12 (relative stereo)
IC50 (A549): 29 µM
IC50 (DU-145): 19.9 µM
IC50 (MCF7 [1]): 24 µM
IC50 (HT-29): 22.9 µM
IC50 (HeLa): 25.1 µM

CC(=O)N1C(=O)[C@]2(Sc3ncccc3C(=O)N2c2ccccc2)c2cc(Br)ccc21
GI50 (MCF7 [2]): 2.13 µM

CCOC(=O)[C@H]1[C@H](C(=O)OCC)C12C(=O)N(C)c1ccccc12 (relative stereo)
IC50 (A549): 74.2 µM
IC50 (DU-145): 39.8 µM
IC50 (MCF7 [1]): 32.1 µM
IC50 (HT-29): 26.9 µM
IC50 (HeLa): 32.2 µM

CCOC(=O)[C@H]1[C@H](C(=O)c2ccc(OC)cc2)C12C(=O)N(C)c1ccccc12 (relative stereo)
IC50 (A549): 5.88 µM
IC50 (DU-145): 15 µM
IC50 (MCF7 [1]): 18.2 µM
IC50 (HT-29): 13.2 µM
IC50 (HeLa): 15.4 µM

CCOC(=O)[C@H]1[C@H](C(=O)c2ccc(Cl)cc2)C12C(=O)Nc1ccc(Br)cc12 (relative stereo)
IC50 (A549): 15.8 µM
IC50 (DU-145): 8.12 µM
IC50 (MCF7 [1]): 12.2 µM
IC50 (HT-29): 8.47 µM
IC50 (HeLa): 62.1 µM

CCOC(=O)[C@H]1[C@H](C(=O)c2ccc([N+](=O)[O-])cc2)C12C(=O)N(C)c1ccccc12 (relative stereo)
IC50 (A549): 26.1 µM
IC50 (DU-145): 18.9 µM
IC50 (MCF7 [1]): 37.1 µM
IC50 (HT-29): 19.7 µM
IC50 (HeLa): 51.2 µM

CCOC(=O)[C@H]1[C@H](C(=O)c2ccc(Cl)cc2)C12C(=O)Nc1ccc(Cl)cc12 (relative stereo)
IC50 (A549): 32.4 µM
IC50 (DU-145): > 100 µM
IC50 (MCF7 [1]): 30.8 µM
IC50 (HT-29): 79.4 µM
IC50 (HeLa): > 100 µM

CCOC(=O)[C@H]1[C@H](C(O)c2ccc(OC)cc2)C12C(=O)Nc1ccccc12 (relative stereo)
IC50 (A549): 27.5 µM
IC50 (DU-145): 1.94 µM
IC50 (MCF7 [1]): 4.78 µM
IC50 (HT-29): 2.29 µM
IC50 (HeLa): 5.78 µM

CCOC(=O)[C@H]1[C@H](C(=O)c2ccc(OC)c(OC)c2)C12C(=O)Nc1ccc(Cl)cc12 (relative stereo)
IC50 (A549): 7.07 µM
IC50 (DU-145): 8.31 µM
IC50 (MCF7 [1]): 20.3 µM
IC50 (HT-29): 9.92 µM
IC50 (HeLa): 13 µM

CCOC(=O)[C@H]1[C@H](C(=O)c2cc(OC)c(OC)c(OC)c2)C12C(=O)Nc1ccccc12 (relative stereo)
IC50 (A549): 17.7 µM
IC50 (DU-145): 15.8 µM
IC50 (MCF7 [1]): 50.1 µM
IC50 (HT-29): 8.51 µM
IC50 (HeLa): 32.8 µM

— ChEMBL document CHEMBL3627653, “Synthesis and biological evaluation of spiro[cyclopropane-1,3'-indolin]-2'-ones as potential anticancer agents” (Bioorg Med Chem Lett, 2015)
